Experiment [1] deals with T1, Geranylgeranyl transferase type I (Homo sapiens, UniProt P49354+P53609). The experiment is described as follows: Minimum inhibitory concentration required to inhibit Rap1a processing in PSN-1 cells. The format is functional, cell-based.
In experiment [2] the target is T1, Geranylgeranyl transferase type I. The experiment can be described thus: Inhibition of human Geranylgeranyl transferase type I incorporation of [3H]GGPP into biotinylated peptide corresponding to the C-terminus of human Ki-Ras. It is filed as protein-complex assay. In outline: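 Human GGPTase-I with [3H]GGPP and a biotinylated peptide matching the human Ki-Ras C-terminus. Enzyme and inhibitor are preincubated for 30 min with 5 mM ATP. The IC50 is the concentration that halves incorporation. A parallel run omits the preincubation.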

Experiment [3] concerns the target T2, Protein farnesyltransferase (Homo sapiens, UniProt P49354+P49356). The experiment is described as follows: Inhibition of human Farnesyltransferase -catalyzed incorporation of [3H]FPP into recombinant Ras-CVIM. The format is protein-complex assay. An outline of the steps:
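Human FPTase with [3H]FPP and recombinant Ras-CVIM as the protein substrate. The IC50 is the concentration that halves [3H]farnesyl incorporation into Ras-CVIM.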

In experiment [4] the target is T2, Protein farnesyltransferase. The experiment is described as follows: Displacement of radiolabeled FTI from Farnesyltransferase in cultured Ha-ras transformed RAT1 cells. It is filed as cell-based.
Experiment [5] has as its system PSN1. The experiment can be described thus: Ratio of effective concentration required for protein processing of Ki-Ras to that of HDJ2 in PSN-1 cells. It is filed as functional, Homo sapiens. An outline of the steps:
(§1)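 PSN-1 cells are treated with compound. Prenylation of HDJ2, Rap1a and Ki-Ras is scored by scanning immunoblots of whole-cell extracts, and EC50 is the dose giving half-maximal inhibition of prenylation. The ratio is Ki-Ras EC50 over HDJ2 EC50. In one arm a selective GGTI is added at 1 μM.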

For experiment [6], the system named is PSN1. The experiment can be described thus: Effective dose required for half-maximal inhibition of prenylation in PSN-1 cells (Ki-Ras). Conditions: Homo sapiens. It is filed as functional, cell-based. An outline of the steps:
as §1

In experiment [7] the test system is PSN1. The experiment is described as follows: Effective dose required for half-maximal inhibition of geranylgeranylated protein (Rap1a) in PSN-1 cells. It is filed as functional, cell-based. The note with it: Homo sapiens. In outline:
as §1

For experiment [8], the species on record is Homo sapiens. The experiment can be described thus: Slope between log (IC50) versus log [GGPP] in GGTase-I. The format is functional. An outline of the steps: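 GGPP competition in the human GGPTase-I [3H]GGPP/biotinylated Ki-Ras peptide assay. IC50s are measured at various GGPP concentrations with 5 mM ATP.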
The subject of experiment [9] is PSN1. The experiment can be described thus: Effective dose required for half-maximal inhibition of farnesylated protein (HDJ2) in PSN-1 cells. It is filed as functional, cell-based. Conditions: Homo sapiens. In outline: as §1

≈ marks a conversion by molar mass, not a printed value.

The term IC50 denotes the concentration at which inhibition is half-maximal. `C#Cc1ccc2cc1CN1CCN(CC1=O)Cc1cncn1Cc1ccc(C#N)c(c1)O2`: the MIC in [1] is 3 µM (≈ 1.27 µg/mL). For the same compound, the half-maximal inhibitory concentration (IC50) was determined as 0.212 µM in experiment [2], 0.0005 µM in [3] and 0.0014 µM in [4].
With `N#Cc1ccc2cc1Oc1ccc(CC(O)CO)c(c1)CN1CCN(CC1=O)Cc1cncn1C2` (stereo not drawn), the results for the concentration for half-maximal inhibition (IC50) in experiment [2], in [3] and in experiment [4] were 1.05 µM, 0.0068 µM and 0.04 µM, respectively.
A word on the EC50: it is the concentration at which the effect is half-maximal. A lower EC50 goes with an effect from little substance. Turning to `N#Cc1ccc2cc1Oc1ccc(CCC3CCCCC3)c(c1)CN1CCN(CC1=O)Cc1cncn1C2`, the Ratio in [5] was found to be 89. Moreover, the half-maximal effective concentration (EC50) in experiment [6] came to 1.06 µM; in [7], 0.14 µM; in experiment [9], 0.012 µM. The MIC in experiment [1] worked out at 0.03 µM (≈ 0.0153 µg/mL). The half-maximal inhibitory concentration (IC50) in experiment [2] worked out at 0.0017 µM; in experiment [3] it was 0.0016 µM; in experiment [4] it was 0.0057 µM. The Slope in experiment [8] was -0.25.
As for `N#Cc1ccc(Cn2cncc2CN2CCN(c3cccc(Cl)c3)C(=O)C2)cc1` [L-778123 FREE BASE], the 50% effective concentration (EC50) in experiment [6] came to 6.3 µM; in experiment [7], 6.76 µM; in [9], 0.092 µM. In [8], this compound gave a Slope of 1.42.
For `N#Cc1ccc2cc1Oc1ccc(C#Cc3ccccc3)c(c1)CN1CCN(CC1=O)Cc1cncn1C2`, the half-maximal inhibitory concentration (IC50) was determined as 0.534 µM in [2] and 0.645 µM in experiment [3].
In [1], `CCc1ccc2cc1CN1CCN(CC1=O)Cc1cncn1Cc1ccc(C#N)c(c1)O2` displayed an MIC of 1 µM (≈ 0.428 µg/mL). For the same compound, the half-inhibitory concentration (IC50) amounted to 0.124 µM in experiment [2], 0.00066 µM in experiment [3] and 0.0012 µM in experiment [4]. The same compound registered a Slope in [8] of -0.16.
`N#Cc1ccc2cc1Oc1ccc(F)c(c1)CN1CCN(CC1=O)Cc1cncn1C2`: the concentration for half-maximal inhibition (IC50) was 2.75 µM in experiment [2], under 0.001 µM in [3] and 0.001 µM in experiment [4].
`N#Cc1ccc2cc1Oc1ccc(C#CC3CCCCC3)c(c1)CN1CCN(CC1=O)Cc1cncn1C2` showed an MIC in experiment [1] of 0.3 µM (≈ 0.152 µg/mL). The IC50 turned out to be 0.0024 µM in experiment [2], 0.364 µM in [3] and 0.17 µM in [4]. The same compound registered a Slope in [8] of 0.68.
Turning to `N#Cc1ccc2cc1Oc1ccc(Br)c(c1)CN1CCN(CC1=O)Cc1cncn1C2`, in experiment [1], the MIC was found to be 10 µM (≈ 4.78 µg/mL). Further, the values for the IC50 in experiment [2], in [3] and in experiment [4] were 0.1 µM, 0.00045 µM and 0.0011 µM, respectively.
With `Cc1ccc2cc1CN1CCN(CC1=O)Cc1cncn1Cc1ccc(C#N)c(c1)O2`, the half-inhibitory concentration (IC50) in experiment [2] is 0.502 µM; in [4] it was 0.00033 µM.
In experiment [1], `CC(C)(C)C#Cc1ccc2cc1CN1CCN(CC1=O)Cc1cncn1Cc1ccc(C#N)c(c1)O2` gave an MIC of 1 µM (≈ 0.48 µg/mL). In addition, the half-maximal inhibitory concentration (IC50) came to 0.055 µM in [2], 0.038 µM in experiment [3] and 0.01 µM in experiment [4]. In addition, the Slope in [8] is 0.32.
As to `C=CCc1ccc2cc1CN1CCN(CC1=O)Cc1cncn1Cc1ccc(C#N)c(c1)O2`, the MIC in experiment [1] worked out at 1 µM (≈ 0.44 µg/mL). For the same compound, the values for the 50% inhibitory concentration (IC50) in experiment [2], in experiment [3] and in experiment [4] were 0.107 µM, 0.0001 µM and 0.00059 µM, respectively.
As for `CC1(C)OCC(Cc2ccc3cc2CN2CCN(CC2=O)Cc2cncn2Cc2ccc(C#N)c(c2)O3)O1` (stereo not drawn), the Ratio in experiment [5] is reported as 150. Also, the concentration for a half-maximal effect (EC50) in experiment [6] was 1.52 µM; in experiment [7], 0.69 µM; in experiment [9] it was 0.01 µM. In addition, the MIC in [1] was under 0.3 µM. Besides, the 50% inhibitory concentration (IC50) in experiment [2] came out at 0.046 µM; in experiment [3] it was 0.0005 µM; in [4] it was 0.00086 µM. In experiment [8], this compound returned a Slope of 0.25.
As for `COC(=O)c1ccc2cc1CN1CCN(CC1=O)Cc1cncn1Cc1ccc(C#N)c(c1)O2`, the MIC in experiment [1] came out at 3 µM (≈ 1.37 µg/mL). Further, the half-inhibitory concentration (IC50) is 0.42 µM in experiment [2], 0.024 µM in experiment [3] and 0.02 µM in experiment [4].
Taken in the same sequence, the figures for `N#Cc1ccc2cc1Oc1ccc(CC3CC3)c(c1)CN1CCN(CC1=O)Cc1cncn1C2` were 10 µM (≈ 4.54 µg/mL), 0.238 µM, 0.00066 µM and 0.0022 µM.
Turning to `N#Cc1ccc2cc1Oc1ccc(Cl)c(c1)CN1CCN(CC1=O)Cc1cncn1C2`, the half-maximal inhibitory concentration (IC50) is 0.45 µM in experiment [2], under 0.001 µM in experiment [3] and 0.0003 µM in experiment [4].
Turning to `N#Cc1ccc2cc1Oc1ccc(C(=O)NC3C4CC5CC(C4)CC3C5)c(c1)CN1CCN(CC1=O)Cc1cncn1C2` (stereo not drawn), in [1], the MIC amounted to 0.1 µM (≈ 0.0577 µg/mL). For the same compound, the figures for the IC50 in [2], in experiment [3] and in experiment [4] were 0.043 µM, 0.02 µM and 0.03 µM, respectively. Further, the Slope in [8] turned out to be 0.28.
In the case of `N#Cc1ccc2cc1Oc1ccc3cccc(c3c1)N1CCN(CC1=O)Cc1cncn1C2`, the Ratio in [5] is listed as over 5000. Further, the EC50 is over 10 µM in [6], over 10 µM in experiment [7] and 0.002 µM in experiment [9]. Besides, in experiment [1], the MIC came out at 10 µM (≈ 4.35 µg/mL). Further, the IC50 in experiment [2] was 0.301 µM; in experiment [4] it was 0.00029 µM. Besides, the Slope in experiment [8] is on record as -0.44.
Turning to `CC(C)(C)CCc1ccc2cc1CN1CCN(CC1=O)Cc1cncn1Cc1ccc(C#N)c(c1)O2`, the MIC in experiment [1] came to 0.1 µM (≈ 0.0484 µg/mL). Also, the IC50 in experiment [2] came to 0.0021 µM; in [3] it was 0.019 µM; in experiment [4] it was 0.028 µM. In addition, the Slope in [8] was found to be 0.48.
For `CCCc1ccc2cc1CN1CCN(CC1=O)Cc1cncn1Cc1ccc(C#N)c(c1)O2` the same measures were 1 µM (≈ 0.442 µg/mL), 0.097 µM, 0.00031 µM, 0.00044 µM and -0.12.
`N#Cc1ccc2cc1Oc1cccc(c1)CN1CCN(CC1=O)Cc1cncn1C2` gave an MIC in experiment [1] of 30 µM (≈ 12 µg/mL). For the same compound, the IC50 came out at 3.78 µM in [2], 0.0022 µM in experiment [3] and 0.0033 µM in [4]. The same compound had a Slope in [8] of 0.08.

Source of the values: ChEMBL document CHEMBL1148268, “Macrocyclic piperazinones as potent dual inhibitors of farnesyltransferase and geranylgeranyltransferase-I” (Bioorg Med Chem Lett, 2004).
